For 2 compounds, MIC, Activity and IC50 results are on record in ChEMBL document CHEMBL4400583, “Camporidines A and B: Antimetastatic and Anti-inflammatory Polyketide Alkaloids from a Gut Bacterium of Camponotus kiusiuensis” (J Nat Prod, 2019).

Structures are written as SMILES. Values after ≈ are worked out from the molar mass of the structure shown. Active and inactive are the calls of the source. The rule behind the calls is not given here.

For orientation: MIC means the lowest concentration that inhibits growth of the organism. In general, IC50 refers to the concentration that gives 50% inhibition.

One data set has as its system Escherichia coli. Description: Antibacterial activity against Escherichia coli. The class given is functional.
The test system of another data set is Staphylococcus aureus. Description: Antibacterial activity against Staphylococcus aureus. The data set is classed as functional.
The subject of data set [1] is RAW264.7. Description: Cytotoxicity against LPS-induced mouse RAW264.7 cells assessed as reduction in cell viability up to 80 uM by MTT assay. The data set is classed as cell-based. In a few lines: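 Viability of mouse macrophages after co-exposure to LPS and compound, measured by MTT assay. This was run alongside the LPS-induced NO suppression assay to check for cytotoxicity.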

A further data set has as its system SK-HEP1. The experiment in a line: Antiproliferative activity against human SKHEP1 cells after 72 hrs by SRB assay. The data set is classed as functional, cell-based.
Data set [2] has as its system RAW264.7. Description: Antiinflammatory activity in mouse RAW264.7 cells assessed as inhibition of LPS-induced nitric oxide production preincubated for 1 hr followed by LPS addition and measured on next day by Griess reagent based assay. The class given is functional, cell-based. The procedure, abridged:
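Mouse macrophages treated with compound, then stimulated with LPS to induce nitric oxide production (iNOS assay). NO suppression was read against LPS-only cells and expressed as IC50. 2-Amino-5,6-dihydro-6-methyl-4H-1,3-thiazine (AMT) was the positive control.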

For another data set, the system named is A549. Description: Antiproliferative activity against human A549 cells after 72 hrs by SRB assay. The class given is functional, cell-based.
For another data set, the system named is Trichophyton rubrum. The experiment in a line: Antifungal activity against Trichophyton rubrum. The data set is classed as functional.
Data set [3] relates to MDA-MB-231. The experiment in a line: Antiproliferative activity against human MDA-MB-231 cells after 72 hrs by SRB assay. The data set is classed as functional, cell-based. A general note: Sulforhodamine B stains cellular protein and so reports cell mass.
Data set [4] deals with Trichophyton mentagrophytes. Description: Antifungal activity against Trichophyton mentagrophytes. The data set is classed as functional.
Data set [5] deals with MDA-MB-231. The experiment in a line: Antiinvasive activity against human MDA-MB-231 cells at 40 uM after 48 hrs by crystal violet staining based microscopic method relative to control. The class given is functional. The procedure, abridged: (§1)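 Cell invasion assay with MDA-MB-231 human breast cancer cells exposed to 20 or 40 μM compound, sunitinib as positive control. Invasion decrease is relative to untreated control, given as mean ± SD of n = 3, with significance versus control.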

Data set [6] concerns MDA-MB-231. Description: Antimigratory activity against human MDA-MB-231 cells at 40 uM after 48 hrs by wound healing assay relative to control. The class given is functional. The procedure, abridged: (§2)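 Wound healing (scratch) assay on MDA-MB-231 human breast cancer cells, compound at 20 and 40 μM, sunitinib as positive control. Migration was expressed relative to untreated control as mean ± SD (n = 3), with significance versus control.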

Another data set deals with Candida albicans. The experiment in a line: Antifungal activity against Candida albicans. The class given is functional.
The subject of the next data set is Aspergillus fumigatus. Description: Antifungal activity against Aspergillus fumigatus. The class given is functional.
Data set [7] deals with MDA-MB-231. Description: Antimigratory activity against human MDA-MB-231 cells at 20 uM after 48 hrs by wound healing assay relative to control. The class given is functional. In a few lines:
as §2

In a further data set the test system is Enterococcus faecium. The experiment in a line: Antibacterial activity against Enterococcus faecium. The class given is functional.
A further data set has as its system Klebsiella pneumoniae. The experiment in a line: Antibacterial activity against Klebsiella pneumoniae. The class given is functional.
A further data set relates to HCT-116. Description: Antiproliferative activity against human HCT116 cells after 72 hrs by SRB assay. The class given is functional, cell-based.
The subject of the next data set is Salmonella enterica. The experiment in a line: Antibacterial activity against Salmonella enterica. The data set is classed as functional.
The subject of data set [8] is MDA-MB-231. Description: Antimigratory activity against human MDA-MB-231 cells after 48 hrs by wound healing assay. The class given is functional, cell-based. In a few lines: as §2
The subject of data set [9] is MDA-MB-231. Description: Antiinvasive activity against human MDA-MB-231 cells at 20 uM after 48 hrs by crystal violet staining based microscopic method relative to control. The data set is classed as functional. In a few lines:
as §1

The next data set concerns MCF-10A. The experiment in a line: Antiproliferative activity against human MCF10A cells after 72 hrs by SRB assay. The data set is classed as cell-based.
For the next data set, the species on record is Homo sapiens. The experiment in a line: Antiproliferative activity against human SNU538 cells after 72 hrs by SRB assay. The data set is classed as functional, cell-based.
The next data set relates to Enterococcus faecalis. Description: Antibacterial activity against Enterococcus faecalis. The data set is classed as functional.

As for `CCCCCC[C@H]1CN[C@H]2C=C/C(=C\C=C\C(=O)O)[C@]23O[C@H]13`, the minimal inhibitory concentration (MIC) was 64 µM (≈ 19.4 µg/mL) against Escherichia coli; 64 µM (≈ 19.4 µg/mL) against Staphylococcus aureus; more than 128 µM against Trichophyton rubrum; more than 128 µM in [4]; more than 128 µM with Candida albicans; more than 128 µM with Aspergillus fumigatus. For the same compound, the MIC in the data set on Enterococcus faecium, in the data set with Klebsiella pneumoniae, with Salmonella enterica and against Enterococcus faecalis was 64 µM (≈ 19.4 µg/mL) throughout. The Activity entry is “Non-Toxic” in the data set with RAW264.7 [1]; 36% in the data set with MDA-MB-231 [5]; 73% in the data set with MDA-MB-231 [6]; 50% in the data set with MDA-MB-231 [7]; “Dose-dependent effect” with MDA-MB-231 [8]; 20% with MDA-MB-231 [9]. Moreover, in the data set on MCF-10A, the Activity result was “Non-Toxic”. Also, the outcome in the data set with SK-HEP1, in the data set on A549, in the data set with MDA-MB-231 [3], in the data set with HCT-116 and in the data set filed under Homo sapiens was inactive. In the data set with RAW264.7 [2], the IC50 worked out at 16.9 µM.
Turning to `CCCCCC[C@H]1CN(O)[C@H]2C=C/C(=C\C=C\C(=O)O)[C@]23O[C@H]13`, the MIC against Escherichia coli is 64 µM (≈ 20.4 µg/mL); in the data set on Staphylococcus aureus, 64 µM (≈ 20.4 µg/mL); in the data set on Trichophyton rubrum, more than 128 µM; in data set [4] it was more than 128 µM; in the data set on Candida albicans it was more than 128 µM; against Aspergillus fumigatus, more than 128 µM. For the same compound, the MIC in the data set with Enterococcus faecium, in the data set with Klebsiella pneumoniae, in the data set with Salmonella enterica and in the data set with Enterococcus faecalis was 64 µM (≈ 20.4 µg/mL) in each case. In addition, the Activity result in the data set on RAW264.7 [1] and in the data set on MCF-10A was “Non-Toxic” in each case. In addition, the outcome in the data set on SK-HEP1, with A549, in the data set on MDA-MB-231 [3], in the data set on MDA-MB-231 [5], in the data set on MDA-MB-231 [6] and with MDA-MB-231 [7] was inactive. Further, the outcome in the data set on HCT-116, in the data set with MDA-MB-231 [9] and in the data set filed under Homo sapiens was inactive. The IC50 in the data set on RAW264.7 [2] was 83 µM.
